Measurements from ChEMBL document CHEMBL4014344, “Discovery of the Soluble Guanylate Cyclase Stimulator Vericiguat (BAY 1021189) for the Treatment of Chronic Heart Failure” (J Med Chem, 2017).

System: not listed separately
Assay: Oral bioavailability in Beagle dog administered via oral gavage after 24 hrs by LC-MS analysis
Format: ADME, organism-based, Canis lupus familiaris
Conditions: in vivo
Summary of the method: (§1)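 Male Wistar rats and female beagle dogs. iv in plasma/DMSO (rat) or H2O/PEG 400/EtOH (dog). Oral gavage in H2O/PEG 400/EtOH for both. Rats jugular-catheterised ≥1 d before dosing. Usually >10 blood samples, at least two after 24 h. Plasma quantified by LC-MS with internal standard. CL, t1/2, Vss and F calculated from plasma curves. Blood clearance via blood/plasma ratio (20 min blood incubation).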

SMILES	bioavailability
COC(=O)Nc1c(N)nc(-n2nc(Cc3ccccc3F)c3ncc(F)cc32)nc1N	56%
COC(=O)N(C)c1c(N)nc(-c2nn(Cc3ccccc3F)c3ncccc23)nc1N [RIOCIGUAT]	79%

System: not listed separately
Assay: Terminal half life in iv dosed Beagle dog blood after 24 hrs by LC-MS analysis
Format: ADME, organism-based, Canis lupus familiaris
Conditions: whole blood, read-out: beta t1/2 (converted)
Summary of the method: as §1

SMILES	half-life
COC(=O)Nc1c(N)nc(-n2nc(Cc3ccccc3F)c3ncc(F)cc32)nc1N	246 min
COC(=O)Nc1c(N)nc(-c2nc(Cc3ccccc3F)n3ncccc23)nc1N	108 min
COC(=O)N(C)c1c(N)nc(-c2nn(Cc3ccccc3F)c3ncccc23)nc1N [RIOCIGUAT]	144 min

System: not listed separately
Assay: Clearance in iv dosed Beagle dog blood after 24 hrs by LC-MS analysis
Format: ADME, organism-based, Canis lupus familiaris
Conditions: whole blood
Summary of the method: as §1

SMILES	clearance
COC(=O)Nc1c(N)nc(-n2nc(Cc3ccccc3F)c3ncc(F)cc32)nc1N	3.33 mL/min/kg

System: not listed separately
Assay: Volume of distribution at steady state in iv dosed Beagle dog after 24 hrs by LC-MS analysis
Format: ADME, organism-based, Canis lupus familiaris
Conditions: in vivo, read-out: Vdss
Summary of the method: as §1

SMILES	Vd
COC(=O)Nc1c(N)nc(-n2nc(Cc3ccccc3F)c3ncc(F)cc32)nc1N	1 L/kg
COC(=O)Nc1c(N)nc(-c2nc(Cc3ccccc3F)n3ncccc23)nc1N	2 L/kg
COC(=O)N(C)c1c(N)nc(-c2nn(Cc3ccccc3F)c3ncccc23)nc1N [RIOCIGUAT]	0.7 L/kg

System: Saphenous artery
Assay: Vasorelaxant activity in normal Chinchilla rabbit saphenous artery ring administered at the beginning of the last resting period of 28 mins
Format: functional
Conditions: Oryctolagus cuniculus

SMILES	IC50
O=[N+]([O-])OCC(CO[N+](=O)[O-])O[N+](=O)[O-] [NITROGLYCERIN]	1.9 nM

Target: T1, Guanylate cyclase soluble subunit alpha-1 (Rattus norvegicus) (UniProt P19686)
T1 sequence (whole entry): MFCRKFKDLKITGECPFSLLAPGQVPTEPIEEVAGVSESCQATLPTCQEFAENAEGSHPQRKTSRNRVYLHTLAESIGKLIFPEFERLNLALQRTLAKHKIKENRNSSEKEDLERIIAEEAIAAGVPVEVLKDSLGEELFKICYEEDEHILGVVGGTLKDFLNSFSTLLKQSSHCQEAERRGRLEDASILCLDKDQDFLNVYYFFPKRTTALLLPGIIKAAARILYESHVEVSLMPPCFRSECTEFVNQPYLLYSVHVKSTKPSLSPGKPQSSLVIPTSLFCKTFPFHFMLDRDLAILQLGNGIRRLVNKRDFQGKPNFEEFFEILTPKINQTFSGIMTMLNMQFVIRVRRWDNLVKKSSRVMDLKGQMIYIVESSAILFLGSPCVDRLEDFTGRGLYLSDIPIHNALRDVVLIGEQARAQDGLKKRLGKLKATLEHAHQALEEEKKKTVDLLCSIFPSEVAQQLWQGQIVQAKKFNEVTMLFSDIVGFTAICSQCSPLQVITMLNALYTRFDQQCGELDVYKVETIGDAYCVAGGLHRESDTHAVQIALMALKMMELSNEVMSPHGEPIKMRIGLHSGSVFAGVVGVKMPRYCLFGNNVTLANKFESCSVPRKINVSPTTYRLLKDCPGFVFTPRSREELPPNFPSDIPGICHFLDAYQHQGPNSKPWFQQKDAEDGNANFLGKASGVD
Assay: Stimulation of rat recombinant sGCalpha1 subunit expressed in CHO cells using alpha-[32P]GTP as substrate assessed as >=3 fold increase in [32P]cGMP formation after 10 mins by radioimmunoassay
Format: cell-based
Conditions: not given

SMILES	MEC
COC(=O)Nc1c(N)nc(-n2nc(Cc3ccccc3F)c3ncccc32)nc1N	1.2 µM
COC(=O)Nc1c(N)nc(-n2nc(Cc3ccccc3F)c3ncc(F)cc32)nc1N	0.5 µM
Nc1nc(-c2nn(Cc3ccccc3F)c3ncccc23)nc(N)c1NC(=O)OC1CCC1	0.2 µM
Nc1nc(-c2nn(Cc3ccccc3F)c3ncccc23)nc(N)c1NC(=O)OCC1CC1	0.2 µM
Nc1nc(-c2nn(Cc3ccccc3F)c3ncccc23)nc(N)c1N1C[C@H](C(F)(F)F)OC1=O	0.2 µM
Nc1nc(-c2nn(Cc3ccccc3F)c3ncccc23)nc(N)c1N1CCOC1=O	0.3 µM
CCN(C(=O)OC)c1c(N)nc(-c2nn(Cc3ccccc3F)c3ncccc23)nc1N	0.2 µM
Nc1nc(-c2nn(Cc3ccccc3F)c3ncccc23)nc(N)c1NC(=O)OC1COC1	2.3 µM
COC(=O)Nc1c(N)nc(-c2nc(Cc3ccccc3F)c3ncccn23)nc1N	1.7 µM
COC(=O)Nc1c(N)nc(-c2nc(Cc3ccccc3F)n3ncccc23)nc1N	0.7 µM
COC(=O)N(C)c1c(N)nc(-c2nn(Cc3ccccc3F)c3ncccc23)nc1N [RIOCIGUAT]	0.03 µM

System: not listed separately
Assay: Plasma clearance in iv dosed Beagle dog after 24 hrs by LC-MS analysis
Format: ADME, organism-based, Canis lupus familiaris
Conditions: not given
Summary of the method: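 Female beagle dogs were dosed iv in an H2O/PEG 400/EtOH formulation. Blood was collected into heparinized tubes, and plasma was obtained by centrifugation at 1000g and stored at −20 °C if needed. Drug was quantified by LC-MS (selected ion monitoring or high-resolution) against an internal standard. Clearance was calculated from the plasma concentration–time course.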

SMILES	clearance
COC(=O)Nc1c(N)nc(-c2nc(Cc3ccccc3F)n3ncccc23)nc1N	15 mL/min/kg
COC(=O)N(C)c1c(N)nc(-c2nn(Cc3ccccc3F)c3ncccc23)nc1N [RIOCIGUAT]	5 mL/min/kg

System: not listed separately
Assay: Efflux ratio of apparent permeability in human Caco2 cells
Format: ADME, cell-based
Conditions: Caco-2
Summary of the method: (§2)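 Caco-2 cells grown 14−16 d on inserts. Compound dissolved in DMSO and diluted to final 2 μM in HBSS with glucose (19.9 mM) and HEPES (9.8 mM). Added apically (A−B) or basolaterally, incubated 2 h at 37 °C. Both compartments analysed by LC-MS to calculate Papp. Efflux ratio = Papp B−A/Papp A−B. Lucifer yellow monolayer integrity check.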

SMILES	efflux ratio
Nc1nc(-c2nn(Cc3ccccc3F)c3ncccc23)nc(N)c1NC(=O)OC1CCC1	25
Nc1nc(-c2nn(Cc3ccccc3F)c3ncccc23)nc(N)c1NC(=O)OC1COC1	74

System: Saphenous artery
Assay: Vasorelaxant activity in nirate-tolerant Chinchilla rabbit saphenous artery ring administered at the beginning of the last resting period of 28 mins in presence of sorbide dinitrate
Format: functional
Conditions: Oryctolagus cuniculus

SMILES	IC50
O=[N+]([O-])OCC(CO[N+](=O)[O-])O[N+](=O)[O-] [NITROGLYCERIN]	9.6 nM

System: not listed separately
Assay: Clearance in rat hepatocytes at 1 uM up to 90 mins by LC-MS/MS analysis
Format: ADME, cell-based, Hepatocyte
Conditions: not given
Summary of the method: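 Rat hepatocytes at 1 × 10^6 viable cells/mL (trypan blue-corrected) in Williams' medium E, 1 μM substrate, MeCN ≤1%, 37 °C, pH 7.4. Sampled at 2−90 min, quenched with MeCN, analysed by LC-MS/MS.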

SMILES	CLhep predicted at 1 µM
COC(=O)Nc1c(N)nc(-n2nc(Cc3ccccc3F)c3ncccc32)nc1N	< 1.67 mL/min/kg
COC(=O)Nc1c(N)nc(-n2nc(Cc3ccccc3F)c3ncc(F)cc32)nc1N	1.67 mL/min/kg
Nc1nc(-c2nn(Cc3ccccc3F)c3ncccc23)nc(N)c1NC(=O)OC1CCC1	23.3 mL/min/kg
Nc1nc(-c2nn(Cc3ccccc3F)c3ncccc23)nc(N)c1NC(=O)OCC1CC1	23.3 mL/min/kg
Nc1nc(-c2nn(Cc3ccccc3F)c3ncccc23)nc(N)c1N1CCOC1=O	6.67 mL/min/kg
CCN(C(=O)OC)c1c(N)nc(-c2nn(Cc3ccccc3F)c3ncccc23)nc1N	11.7 mL/min/kg
Nc1nc(-c2nn(Cc3ccccc3F)c3ncccc23)nc(N)c1NC(=O)OC1COC1	1.67 mL/min/kg
COC(=O)Nc1c(N)nc(-c2nc(Cc3ccccc3F)n3ncccc23)nc1N	< 1.67 mL/min/kg
COC(=O)N(C)c1c(N)nc(-c2nn(Cc3ccccc3F)c3ncccc23)nc1N [RIOCIGUAT]	3.33 mL/min/kg

System: not listed separately
Assay: Apparent permeability across apical to basolateral side in human Caco2 cells at 2 uM after 2 hrs by LC-MS analysis
Format: ADME, cell-based
Conditions: Caco-2
Summary of the method: as §2

SMILES	Papp A→B at 2 h, 2 µM
Nc1nc(-c2nn(Cc3ccccc3F)c3ncccc23)nc(N)c1NC(=O)OC1CCC1	2.3 ×10⁻⁶ cm/s
Nc1nc(-c2nn(Cc3ccccc3F)c3ncccc23)nc(N)c1NC(=O)OC1COC1	0.2 ×10⁻⁶ cm/s

System: not listed separately
Assay: Clearance in iv dosed Wistar rat blood after 24 hrs by LC-MS analysis
Format: ADME, organism-based
Conditions: whole blood
Summary of the method: as §1

SMILES	clearance
COC(=O)Nc1c(N)nc(-n2nc(Cc3ccccc3F)c3ncccc32)nc1N	16.7 mL/min/kg
COC(=O)Nc1c(N)nc(-n2nc(Cc3ccccc3F)c3ncc(F)cc32)nc1N	5 mL/min/kg
COC(=O)Nc1c(N)nc(-c2nc(Cc3ccccc3F)c3ncccn23)nc1N	30 mL/min/kg
COC(=O)Nc1c(N)nc(-c2nc(Cc3ccccc3F)n3ncccc23)nc1N	15 mL/min/kg
COC(=O)N(C)c1c(N)nc(-c2nn(Cc3ccccc3F)c3ncccc23)nc1N [RIOCIGUAT]	21.7 mL/min/kg

System: not listed separately
Assay: Terminal half life in iv dosed Wistar rat blood after 24 hrs by LC-MS analysis
Format: ADME, organism-based
Conditions: whole blood, read-out: beta t1/2 (converted)
Summary of the method: as §1

SMILES	half-life
COC(=O)Nc1c(N)nc(-n2nc(Cc3ccccc3F)c3ncc(F)cc32)nc1N	90 min
COC(=O)Nc1c(N)nc(-c2nc(Cc3ccccc3F)n3ncccc23)nc1N	30 min
COC(=O)N(C)c1c(N)nc(-c2nn(Cc3ccccc3F)c3ncccc23)nc1N [RIOCIGUAT]	84 min

System: not listed separately
Assay: Oral bioavailability in Wistar rat administered via oral gavage after 24 hrs by LC-MS analysis
Format: ADME, organism-based
Conditions: in vivo
Summary of the method: as §1

SMILES	bioavailability
COC(=O)Nc1c(N)nc(-n2nc(Cc3ccccc3F)c3ncc(F)cc32)nc1N	26%
COC(=O)Nc1c(N)nc(-c2nc(Cc3ccccc3F)n3ncccc23)nc1N	37%
COC(=O)N(C)c1c(N)nc(-c2nn(Cc3ccccc3F)c3ncccc23)nc1N [RIOCIGUAT]	46%

System: not listed separately
Assay: Volume of distribution at steady state in iv dosed Wistar rat after 24 hrs by LC-MS analysis
Format: ADME, organism-based
Conditions: in vivo, read-out: Vdss
Summary of the method: as §1

SMILES	Vd
COC(=O)Nc1c(N)nc(-n2nc(Cc3ccccc3F)c3ncc(F)cc32)nc1N	0.5 L/kg
COC(=O)Nc1c(N)nc(-c2nc(Cc3ccccc3F)n3ncccc23)nc1N	0.3 L/kg
COC(=O)N(C)c1c(N)nc(-c2nn(Cc3ccccc3F)c3ncccc23)nc1N [RIOCIGUAT]	1.2 L/kg
